Results: ChEMBL document CHEMBL1125005, “Synthesis, biological profile, and quantitative structure-activity relationship of a series of novel 3-hydroxy-3-methylglutaryl coenzyme A reductase inhibitors” (J Med Chem, 1990)

Experiments:
[1] = species: Rattus norvegicus; test: In vitro inhibitory potency for cholesterol synthesis was measured in rat spleen; assay type: functional
Method in brief: (§1)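 Rat spleen and testes cell dispersions, prepared nonenzymatically. Na-salt inhibitors were preincubated with cells for 15 min under the hepatocyte conditions. [14C]acetate (45–55 μCi per μmol, 5 μCi per mL) was then incorporated for 60 min. Sterol IC50 is reported as a ratio to the IC50 in rat hepatocytes.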

[2] = molecular target: T1, 3-hydroxy-3-methylglutaryl-coenzyme A reductase (Rattus norvegicus, UniProt P51639); test: (§2) In vitro inhibitory activity was measured against rat liver HMG-CoA reductase using [2-14C]-acetate incorporation
T1 sequence (P51639 whole entry): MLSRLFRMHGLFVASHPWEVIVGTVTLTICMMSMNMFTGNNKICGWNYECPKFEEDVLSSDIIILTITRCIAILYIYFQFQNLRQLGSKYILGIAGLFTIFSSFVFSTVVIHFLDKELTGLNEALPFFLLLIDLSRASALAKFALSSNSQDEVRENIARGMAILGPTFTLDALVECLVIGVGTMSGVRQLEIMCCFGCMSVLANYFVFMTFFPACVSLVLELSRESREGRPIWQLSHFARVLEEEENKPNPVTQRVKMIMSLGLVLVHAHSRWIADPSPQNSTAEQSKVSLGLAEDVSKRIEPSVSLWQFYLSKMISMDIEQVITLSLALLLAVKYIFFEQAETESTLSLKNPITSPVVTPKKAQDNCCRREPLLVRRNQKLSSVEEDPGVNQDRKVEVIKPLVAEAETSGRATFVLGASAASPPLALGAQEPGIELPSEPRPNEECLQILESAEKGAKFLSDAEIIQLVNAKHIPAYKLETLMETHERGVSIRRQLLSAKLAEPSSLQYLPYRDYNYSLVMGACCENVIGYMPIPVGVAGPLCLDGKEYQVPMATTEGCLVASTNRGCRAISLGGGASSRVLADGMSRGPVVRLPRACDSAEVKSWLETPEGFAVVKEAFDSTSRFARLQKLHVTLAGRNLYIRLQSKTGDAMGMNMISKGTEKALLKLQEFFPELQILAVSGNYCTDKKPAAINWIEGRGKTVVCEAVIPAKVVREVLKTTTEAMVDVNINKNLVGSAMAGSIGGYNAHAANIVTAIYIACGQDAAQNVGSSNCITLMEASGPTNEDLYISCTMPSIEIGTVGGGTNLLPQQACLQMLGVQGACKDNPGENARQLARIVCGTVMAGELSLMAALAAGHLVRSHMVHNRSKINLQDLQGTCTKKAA
Method in brief: (§3)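 Parenchymal hepatocytes from chow-fed male Wistar rats (180–280 g), collagenase-perfused, viability >95%. Cells held at 100 mg wet weight/2.0 mL in MEM with bicarbonate/HEPES, pH 7.4, 2% BSA, under 95% O2/5% CO2. Preincubated with inhibitor for 15 min, with DMSO at 0.5% final for lactones. [2-14C]acetate then added for 60 min at 37 °C. 14C in 3β-hydroxysterols counted. IC50 by regression from ≥4 concentrations; mean of n experiments.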

[3] = species: Rattus norvegicus; test: In vitro inhibitory potency for cholesterol synthesis was measured in rat testes; assay type: functional, Testis; method in brief: as §1
[4] = species: Rattus norvegicus; test: In vitro inhibitory potency for cholesterol synthesis was measured in rat ileum; assay type: functional
[5] = molecular target: T1, 3-hydroxy-3-methylglutaryl-coenzyme A reductase; test: In vitro inhibitory activity was measured against rat liver HMG-CoA reductase
Method in brief: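 Enzyme: intact, fully activated rat liver microsomal HMG-CoA reductase, 50–100 μg protein in buffer A (50 mM imidazole HCl, 250 mM NaCl, 1 mM EDTA, 1 mM EGTA, 5 mM DTT, pH 7.2). Preincubated with inhibitor for 10 min at 37 °C. d,l-[3-14C]HMG-CoA (0.33 mM) and NADPH (3.0 mM) then added. [14C]mevalonate formation measured. IC50 from linear regression of % inhibition vs log concentration, ≥4 dilutions in duplicate.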

[6] = species: Rattus norvegicus; test: In vitro inhibitory potency for cholesterol synthesis was measured in rat adrenals; assay type: functional, Adrenal gland
[7] = species: Bos taurus; test: In vitro inhibitory potency for cholesterol synthesis was measured in bovine lens epithelial cell cultures
[8] = molecular target: T2, 3-hydroxy-3-methylglutaryl-coenzyme A reductase (Rattus norvegicus) (UniProt P51639); test: The compound was tested for the relative potency with respect to standard compound BMY-21950
T2 sequence (whole entry): T1 sequence (P51639 whole entry)

[9] = molecular target: T1, 3-hydroxy-3-methylglutaryl-coenzyme A reductase; test: as §2; remark: listed apart in the source
Method in brief: as §3, with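 “counted.” for “counted. IC50 by regression from ≥4 concentrations; mean of n experiments.”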

Row | IC50 [5] [nM] | Relative potency [8] | Compound | other results
1 | 43 |  | Cn1nnnc1C(/C=C/[C@@H](O)C[C@@H](O)CC(=O)[O-])=C(c1ccc(F)cc1)c1ccc(F)cc1.[Na+] (stereo in doubt; 3a) | IC50 ratio [1]: 149; IC50 [2]: 21 nM; IC50 ratio [3]: 86; IC50 ratio [4]: 129; IC50 ratio [6]: 76; IC50 ratio [7]: 144
2 | 27 | 0.71 | CC[C@H](C)C(=O)O[C@H]1C[C@@H](C)C=C2C=C[C@H](C)[C@H](CC[C@@H]3C[C@@H](O)CC(=O)O3)[C@H]21 [LOVASTATIN] | IC50 ratio [1]: 1.2; IC50 ratio [3]: 1.3; IC50 [9]: 32 nM; IC50 ratio [4]: 1.2; IC50 ratio [6]: 1; IC50 ratio [7]: 1.6
3 | > 300000 | < 6e-05 | CC(C)n1nnc(C(/C=C/[C@@H](O)C[C@@H](O)CC(=O)O)=C(c2ccc(F)cc2)c2ccc(F)cc2)n1 | 
4 | 1600 | 0.012 | Cc1ccc(C(=C(/C=C/[C@@H](O)C[C@@H](O)CC(=O)O)c2nnnn2C)c2ccc(C)cc2C)c(C)c1 | 
5 | 7900 | 0.0024 | CC(/C=C/[C@@H](O)C[C@@H](O)CC(=O)O)=C(c1ccc(F)cc1)c1ccc(F)cc1 | 
6 | 8000 | 0.0024 | N#CC(/C=C/[C@@H](O)C[C@@H](O)CC(=O)O)=C(c1ccc(F)cc1)c1ccc(F)cc1 | 
7 | 1300 | 0.015 | Cc1ccc(C(=C(/C=C/[C@@H](O)C[C@@H](O)CC(=O)O)c2nnnn2C)c2ccc(C)cc2)cc1 | 
8 | 160 | 0.12 | Cc1cc(C(=C(/C=C/[C@@H](O)C[C@@H](O)CC(=O)O)c2nnnn2C)c2ccc(F)c(C)c2)ccc1F | 
9 | 330 | 0.0058 | O=C(O)C[C@H](O)C[C@H](O)/C=C/C(=C(c1ccc(F)cc1)c1ccc(F)cc1)C1N=NN=N1 | 
10 | 200000 | 9.1e-05 | CCn1nnc(C(/C=C/[C@@H](O)C[C@@H](O)CC(=O)O)=C(c2ccc(F)cc2)c2ccc(F)cc2)n1 | 
11 | 1400 | 0.014 | COc1ccc(C(=C(/C=C/[C@@H](O)C[C@@H](O)CC(=O)O)c2nnnn2C)c2ccc(OC)cc2)cc1 | 
12 | 190 | 0.1 | Cn1nnnc1C(/C=C/[C@@H](O)C[C@@H](O)CC(=O)O)=C(c1ccccc1)c1ccccc1 | 
13 | 29 | 0.67 | Cc1cc(F)ccc1C(=C(/C=C/[C@@H](O)C[C@@H](O)CC(=O)O)c1nnnn1C)c1ccc(F)cc1C | 
14 | > 300000 |  | Cn1nnnc1C(/C=C/[C@@H](O)C[C@@H](O)CC(=O)O)=C(c1ccc(F)cc1)c1ccc(F)cc1 (stereo in doubt; 48) | 
15 |  |  | Cn1nnnc1C(/C=C/[C@@H]1C[C@@H](O)CC(=O)O1)=C(c1ccc(F)cc1)c1ccc(F)cc1 | IC50 [9]: 24 nM
16 | 5700 | 0.0033 | Cn1nnnc1C(C=C=C[C@@H](O)C[C@@H](O)CC(=O)O)=C(c1ccc(F)cc1)c1ccc(F)cc1 | 
17 | 3700 |  | CC(C)(C)n1nnc(C(/C=C/[C@@H](O)C[C@@H](O)CC(=O)O)=C(c2ccc(F)cc2)c2ccc(F)cc2)n1 (stereo in doubt; 47) [listing 1 of 2 here] | 
18 | 19 |  | CC(C)(C)n1nnc(C(/C=C/[C@@H](O)C[C@@H](O)CC(=O)O)=C(c2ccc(F)cc2)c2ccc(F)cc2)n1 (stereo in doubt; 49) [listing 1 of 2 here] | 
19 |  | 0.005 | CC(C)(C)n1nnc(C(/C=C/[C@@H](O)C[C@@H](O)CC(=O)O)=C(c2ccc(F)cc2)c2ccc(F)cc2)n1 (stereo in doubt; 47) [listing 2 of 2 here] | 
20 | 230 | 0.095 | CC(C)C(/C=C/[C@@H](O)C[C@@H](O)CC(=O)O)=C(c1ccc(F)cc1)c1ccc(F)cc1 | 
21 | 1100 | 0.017 | CCn1nnnc1C(/C=C/[C@@H](O)C[C@@H](O)CC(=O)O)=C(c1ccc(F)cc1)c1ccc(F)cc1 | 
22 | 44 | 0.43 | Cn1nnnc1C(/C=C/[C@@H](O)C[C@@H](O)CC(=O)O)=C(\c1ccccc1)c1ccc(F)cc1 | 
23 | 130000 | 0.00015 | CC(C)n1nnnc1C(C=C=C[C@@H](O)C[C@@H](O)CC(=O)O)=C(c1ccc(F)cc1)c1ccc(F)cc1 | 
24 | 14000 | 0.0014 | CC(C)n1nnnc1C(/C=C/[C@@H](O)C[C@@H](O)CC(=O)O)=C(c1ccc(F)cc1)c1ccc(F)cc1 | 
25 |  | 1 | CC(C)(C)n1nnc(C(/C=C/[C@@H](O)C[C@@H](O)CC(=O)O)=C(c2ccc(F)cc2)c2ccc(F)cc2)n1 (stereo in doubt; 49) [listing 2 of 2 here] | 
26 |  | 0.43 | Cn1nnnc1C(/C=C/[C@@H](O)C[C@@H](O)CC(=O)O)=C(c1ccc(F)cc1)c1ccc(F)cc1 (stereo in doubt; 3a) | 
27 | 580 | 0.032 | Cc1ccc(C(=C(/C=C/[C@@H](O)C[C@@H](O)CC(=O)O)c2nnnn2C)c2ccc(C)cc2F)c(F)c1 | 
28 | 30000 | 0.00063 | Cn1nnc(C(/C=C/[C@@H](O)C[C@@H](O)CC(=O)O)=C(c2ccc(F)cc2)c2ccc(F)cc2)n1 | 
